Results collected from several papers.
Lines come from different studies, so protocols differ.
Target: RAC-beta serine/threonine-protein kinase (AKT2, Homo sapiens, UniProt P31751)

SMILES	effect on	mode	method	concentration	quantity	result
COc1cc(Nc2ncc(F)c(Nc3ccc4c(n3)NC(=O)C(C)(C)O4)n2)cc(OC)c1OC	binding	–	–	10 µM	inhibition	0%
C#Cc1n[nH]c2c(-c3cn(C(C)c4ccccn4)c(=O)[nH]c3=O)cc(F)cc12 (centres unmarked)	enzyme activity	inhibitor	–	1 µM	inhibition	2%
COc1ncccc1-c1cnn2ccc(N3CCN(C(=O)OC(C)C)CC3)nc12	binding	–	competition with immobilised ligand	1 µM	remaining binding	98%
CC(C)(C)c1cc(C=C(C#N)C#N)cc(Br)c1O	enzyme activity	inhibitor	–	0.5 µM	remaining activity	97.7%
Cc1nn(C)cc1-c1nc2c(N3CCN(Cc4ccc(Cl)cc4)CC3)c(Cl)cnc2[nH]1	binding	–	competition with immobilised ligand	1 µM	remaining binding	100%
N#CC1(c2ccccn2)CCN(Cc2cc(C(=O)O)c(=O)n3ccccc23)CC1	cell-free assay	–	competition with immobilised ligand	1 µM	remaining binding	73%
O=c1[nH]c2ccccc2n1C1CCN(Cc2ccc(-c3[nH]c4cc5ncnc5cc4nc3-c3ccccc3)cc2)CC1	cell-free assay	–	–	0.5 µM	remaining signal	96.8%
Cn1cc(-c2cc(F)cc(N3CCn4c(cc5c4CCCC5)C3=O)c2CO)cc(Nc2ccc(N3CCN(C4COC4)CC3)cn2)c1=O	enzyme activity	inhibitor	–	0.1 µM	inhibition	9%
Nc1ncc(-c2nc(N3CCOCC3)nc(N3CCOCC3)n2)c(C(F)F)n1	binding	–	competition with immobilised ligand	10 µM	remaining binding	100%
Cn1cc(-c2cccc(N3CCc4c(sc5c4CC(C)(C)C5)C3=O)c2CO)cc(Nc2ccncn2)c1=O	enzyme activity	inhibitor	–	1 µM	inhibition	2%
Cn1cncc1[C@@](O)(COc1ccc(C#N)cc1-c1ccc(OC(F)(F)F)cc1)c1ccc(C#N)cc1	cell-free assay	–	competition with immobilised ligand	1 µM	remaining binding	78%
